Reference: ChEMBL document CHEMBL1153953, “Synthesis and pharmacological evaluation of coumarin derivatives as cannabinoid receptor antagonists and inverse agonists” (Bioorg Med Chem, 2009)

Biological target: Cannabinoid receptor 1 (Homo sapiens) (UniProt P21554)
Assay: Inverse agonist activity at human recombinant cannabinoid CB1 receptor expressed in HEK293 cells assessed as decrease in GTPgammaS binding at 30 uM by liquid scintillation counting relative to CP-55940
Format: functional, cell-based
Parameters: scale not given: the % may be the effect or the level left

Cannabinoid receptor 1 (Homo sapiens), sequence (P21554 whole entry): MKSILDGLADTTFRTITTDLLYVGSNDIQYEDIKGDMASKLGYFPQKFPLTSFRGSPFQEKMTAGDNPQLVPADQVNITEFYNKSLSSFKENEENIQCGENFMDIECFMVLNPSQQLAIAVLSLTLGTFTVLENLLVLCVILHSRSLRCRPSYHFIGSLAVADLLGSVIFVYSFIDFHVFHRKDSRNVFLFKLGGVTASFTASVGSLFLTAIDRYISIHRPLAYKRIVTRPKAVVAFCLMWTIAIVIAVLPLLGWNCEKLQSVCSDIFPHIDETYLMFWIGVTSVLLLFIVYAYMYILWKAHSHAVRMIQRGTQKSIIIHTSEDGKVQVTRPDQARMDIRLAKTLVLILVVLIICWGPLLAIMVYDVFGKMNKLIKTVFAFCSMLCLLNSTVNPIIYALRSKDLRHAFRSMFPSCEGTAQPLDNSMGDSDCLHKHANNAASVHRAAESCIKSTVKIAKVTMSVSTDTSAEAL

| SMILES | Activity [%] |
| --- | --- |
| O=c1oc2ccc3ccccc3c2cc1Cc1ccccc1 | -21 |
| COc1ccc(Cc2cc3c(OC)cc(C)cc3oc2=O)cc1 | -10 |
| COc1ccccc1Cc1cc2c(OC)cc(C)cc2oc1=O | -16 |
| COc1cc(C)cc2oc(=O)c(Cc3ccccc3)cc12 | -8 |
| Cc1c(C(=O)NN2CCOCC2)nn(-c2ccc(Cl)cc2Cl)c1-c1ccc(I)cc1 | -19 |
| Cc1ccc(C(C)C)c2cc(Cc3ccccc3)c(=O)oc12 | -9 |

Biological target: T1, Cannabinoid receptor 2 (Homo sapiens, UniProt P34972)
Assay: Displacement of [3H]CP-55940 from human recombinant cannabinoid CB2 receptor expressed in HEK293 cells at 10 uM
Format: cell-based
Summary of the method: (§1)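 Competition vs 0.5 nM [3H]CP55,940 using commercial HEK293 EBNA membranes expressing human CB2, 50 µg protein/well, in 50 mM Tris-HCl pH 7.4, 3 mM MgCl2, 0.1% BSA; 2.5% DMSO final; rt, 2 h, started by protein; nonspecific with 10 µM unlabeled CP55,940; GF/C filtration, scintillation counting; ≥3 experiments in duplicate.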

T1 sequence (P34972 whole entry): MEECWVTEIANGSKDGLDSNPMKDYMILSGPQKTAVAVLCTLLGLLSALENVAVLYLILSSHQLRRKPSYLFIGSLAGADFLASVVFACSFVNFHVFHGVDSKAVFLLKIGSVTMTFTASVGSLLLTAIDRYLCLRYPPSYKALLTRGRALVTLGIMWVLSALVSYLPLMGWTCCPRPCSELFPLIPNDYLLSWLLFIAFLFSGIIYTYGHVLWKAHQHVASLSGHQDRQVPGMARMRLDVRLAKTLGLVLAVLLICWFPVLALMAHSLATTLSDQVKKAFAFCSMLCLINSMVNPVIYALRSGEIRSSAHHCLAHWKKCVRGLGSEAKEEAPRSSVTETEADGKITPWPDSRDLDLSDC

| SMILES | Activity [%] |
| --- | --- |
| COc1cccc2cc(C)c(=O)oc12 | 4 |
| O=C1C2=Cc3ccccc3OC2CC/C1=C\c1ccccc1O (centres undefined) | 37 |
| O=c1oc2ccccc2cc1Cc1ccccc1 | 28 |
| O=c1oc2ccc3ccccc3c2cc1Cc1ccccc1 | 59 |
| CC1(C)Oc2c(cccc2-c2ccccc2)C=C1C=O | 3 |
| COc1ccc(Br)c2c1C=C(C(C)=O)C(C)O2 (centres undefined) | 7 |
| Cc1cc2c(ccc3ccccc32)oc1=O | 2 |
| COc1ccc(Br)c2oc(=O)c(Cc3ccccc3)cc12 | 29 |
| COc1cccc2cc(Cc3ccccc3)c(=O)oc12 | 25 |
| COc1cc(C)cc2oc(=O)c(Cc3ccccc3)cc12 | 45 |
| COc1ccc2oc(=O)c(C)cc2c1 | 7 |
| Cc1cc2cc(I)ccc2oc1=O | 10 |
| Cc1cc2c(C(C)C)ccc(C)c2oc1=O | 0 |
| COc1ccc2oc(=O)c(Cc3ccccc3)cc2c1 | 37 |
| COc1cccc2oc(=O)c(Cc3ccccc3)cc12 | 28 |
| COc1ccc2cc(Cc3ccccc3)c(=O)oc2c1 | 33 |
| CCOC(=O)/C(=C/C=C/c1ccccc1)C(=O)Oc1c(C2SCCS2)ccc2c1C=CC(C)(C)O2 | 22 |
| O=c1oc2ccc(I)cc2cc1Cc1ccccc1 | 44 |
| COc1cc(Br)cc2cc(C)c(=O)oc12 | 9 |
| O=c1oc2ccc([N+](=O)[O-])cc2cc1Cc1ccccc1 | 15 |
| Cc1cc2cc(Cl)cc(Br)c2oc1=O | 3 |
| COc1ccc2cc(C)c(=O)oc2c1 | 2 |

Biological target: Cannabinoid receptor 1 (Rattus norvegicus, UniProt P20272)
Assay: Displacement of [3H]CP-55940 from cannabinoid CB1 receptor in rat brain cortical membrane
Format: cell membranes

Cannabinoid receptor 1, sequence (P20272 whole entry): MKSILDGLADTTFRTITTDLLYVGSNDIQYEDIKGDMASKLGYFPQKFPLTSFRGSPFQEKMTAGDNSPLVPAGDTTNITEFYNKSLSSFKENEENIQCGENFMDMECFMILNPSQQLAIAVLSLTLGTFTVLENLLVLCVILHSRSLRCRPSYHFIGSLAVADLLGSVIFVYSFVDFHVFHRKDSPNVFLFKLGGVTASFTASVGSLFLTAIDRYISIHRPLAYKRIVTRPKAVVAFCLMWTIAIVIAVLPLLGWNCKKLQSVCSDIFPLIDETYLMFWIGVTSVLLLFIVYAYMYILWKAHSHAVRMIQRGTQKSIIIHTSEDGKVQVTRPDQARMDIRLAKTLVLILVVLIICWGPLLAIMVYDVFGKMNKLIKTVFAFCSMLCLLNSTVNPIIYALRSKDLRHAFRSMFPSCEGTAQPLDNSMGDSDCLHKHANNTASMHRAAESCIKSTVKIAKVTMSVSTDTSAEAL

| SMILES | Ki [µM] |
| --- | --- |
| COc1cccc2cc(C)c(=O)oc12 | ≥ 10 |
| COc1cc(C)cc2oc(=O)c(Cc3ccccc3O)cc12 | 1.1 |
| O=C1C2=Cc3ccccc3OC2CC/C1=C\c1ccccc1O (centres undefined) | 4.9 |
| COc1cc(C)cc2oc(=O)c(Cc3ccccc3C)cc12 | 1.17 |
| O=c1oc2ccccc2cc1Cc1ccccc1 | > 10 |
| O=c1oc2ccc3ccccc3c2cc1Cc1ccccc1 | 4.19 |
| COc1cccc(Cc2cc3c(OC)cc(C)cc3oc2=O)c1 | 4.11 |
| COc1ccccc1Cc1cc2c(ccc3ccccc32)oc1=O | > 10 |
| COc1cc(C)cc2oc(=O)c(Cc3ccc(C)cc3)cc12 | 9.14 |
| CC1(C)Oc2c(cccc2-c2ccccc2)C=C1C=O | ≥ 10 |
| COc1ccc(Br)c2c1C=C(C(C)=O)C(C)O2 (centres undefined) | > 10 |
| Cc1cc2c(ccc3ccccc32)oc1=O | > 10 |
| COc1ccc(Cc2cc3c(OC)cc(C)cc3oc2=O)cc1 | 6.14 |
| COc1ccc(Cc2cc3c(OC)cc(C)cc3oc2=O)c(OC)c1 | 6.23 |
| COc1ccccc1Cc1cc2c(OC)cc(C)cc2oc1=O | 0.738 |
| COc1ccc(Br)c2oc(=O)c(Cc3ccccc3)cc12 | > 10 |
| COc1cccc2cc(Cc3ccccc3)c(=O)oc12 | ≥ 10 |
| COc1cc(C)cc2oc(=O)c(Cc3ccccc3Cl)cc12 | 0.978 |

| SMILES | Ki [µM] |
| --- | --- |
| COc1cc(C)cc2oc(=O)c(Cc3ccc(Cl)cc3)cc12 | 2.08 |
| COc1cc(C)cc2oc(=O)c(Cc3ccccc3)cc12 | 3.46 |
| COc1ccc2oc(=O)c(C)cc2c1 | > 10 |
| Cc1cc2cc(I)ccc2oc1=O | > 10 |
| Cc1cc2c(C(C)C)ccc(C)c2oc1=O | > 10 |
| COc1ccc2oc(=O)c(Cc3ccccc3)cc2c1 | ≥ 10 |
| COc1cccc2oc(=O)c(Cc3ccccc3)cc12 | 19.1 |
| COc1ccccc1Cc1cc2c(OC)ccc(C)c2oc1=O | 12.3 |
| COc1ccc2cc(Cc3ccccc3)c(=O)oc2c1 | > 10 |
| CCOC(=O)/C(=C/C=C/c1ccccc1)C(=O)Oc1c(C2SCCS2)ccc2c1C=CC(C)(C)O2 | 1.37 |
| Cc1ccc(C(C)C)c2cc(Cc3ccccc3)c(=O)oc12 | 2.76 |
| O=c1oc2ccc(I)cc2cc1Cc1ccccc1 | > 10 |
| COc1ccccc1Cc1cc2c(OC)cccc2oc1=O | 9.57 |
| COc1cc(Br)cc2cc(C)c(=O)oc12 | > 10 |
| O=c1oc2ccc([N+](=O)[O-])cc2cc1Cc1ccccc1 | > 10 |
| COc1ccccc1Cc1cc2c(C(C)C)ccc(C)c2oc1=O | 6.18 |
| Cc1cc2cc(Cl)cc(Br)c2oc1=O | ≥ 10 |
| COc1ccc2cc(C)c(=O)oc2c1 | ≥ 10 |

Biological target: Cannabinoid receptor 1 (Rattus norvegicus) (UniProt P20272)
Assay: Antagonist activity at cannabinoid CB1 receptor in rat brain cortical membrane assessed as effect on GTPgammaS binding at 30 uM by liquid scintillation counting relative to CP-55940
Format: functional, cell membranes
Parameters: scale not given: the % may be the effect or the level left

Cannabinoid receptor 1 (Rattus norvegicus), sequence (P20272 whole entry): as above

| SMILES | Activity [%] |
| --- | --- |
| O=c1oc2ccc3ccccc3c2cc1Cc1ccccc1 | 15 |
| COc1ccc(Cc2cc3c(OC)cc(C)cc3oc2=O)cc1 | 13 |
| COc1ccccc1Cc1cc2c(OC)cc(C)cc2oc1=O | -2 |
| COc1cc(C)cc2oc(=O)c(Cc3ccccc3)cc12 | 3 |
| Cc1c(C(=O)NN2CCOCC2)nn(-c2ccc(Cl)cc2Cl)c1-c1ccc(I)cc1 | 2 |
| Cc1ccc(C(C)C)c2cc(Cc3ccccc3)c(=O)oc12 | 19 |

Biological target: Cannabinoid receptor 1 (Rattus norvegicus) (UniProt P20272)
Assay: Displacement of [3H]CP-55940 from cannabinoid CB1 receptor in rat brain cortical membrane at 10 uM
Format: cell membranes
Summary of the method: as §1, with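 “on rat brain cortical” for “using commercial HEK293 EBNA”, “(cortex homogenized in 0.32 M sucrose, differentially centrifuged),” for “expressing human CB2,”, “triplicate.” for “duplicate.”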

| SMILES | Activity [%] |
| --- | --- |
| COc1cccc2cc(C)c(=O)oc12 | 6 |
| O=c1oc2ccccc2cc1Cc1ccccc1 | 18 |
| COc1ccccc1Cc1cc2c(ccc3ccccc32)oc1=O | 41 |
| CC1(C)Oc2c(cccc2-c2ccccc2)C=C1C=O | 46 |
| COc1ccc(Br)c2c1C=C(C(C)=O)C(C)O2 (centres undefined) | 34 |
| Cc1cc2c(ccc3ccccc32)oc1=O | 10 |
| COc1ccc(Br)c2oc(=O)c(Cc3ccccc3)cc12 | 39 |
| COc1cccc2cc(Cc3ccccc3)c(=O)oc12 | 6 |
| COc1ccc2oc(=O)c(C)cc2c1 | 15 |
| Cc1cc2cc(I)ccc2oc1=O | 12 |
| Cc1cc2c(C(C)C)ccc(C)c2oc1=O | 26 |
| COc1ccc2oc(=O)c(Cc3ccccc3)cc2c1 | 8 |
| COc1ccc2cc(Cc3ccccc3)c(=O)oc2c1 | 31 |
| O=c1oc2ccc(I)cc2cc1Cc1ccccc1 | 31 |
| COc1cc(Br)cc2cc(C)c(=O)oc12 | 17 |
| O=c1oc2ccc([N+](=O)[O-])cc2cc1Cc1ccccc1 | 32 |
| Cc1cc2cc(Cl)cc(Br)c2oc1=O | 8 |
| COc1ccc2cc(C)c(=O)oc2c1 | 1 |

Biological target: T1, Cannabinoid receptor 2
Assay: Displacement of [3H]CP-55940 from human recombinant cannabinoid CB2 receptor expressed in HEK293 cells
Format: cell-based

| SMILES | Ki [µM] |
| --- | --- |
| COc1cccc2cc(C)c(=O)oc12 | > 10 |
| COc1cc(C)cc2oc(=O)c(Cc3ccccc3O)cc12 | 5.24 |
| O=C1C2=Cc3ccccc3OC2CC/C1=C\c1ccccc1O (centres undefined) | > 10 |
| COc1cc(C)cc2oc(=O)c(Cc3ccccc3C)cc12 | 2.16 |
| O=c1oc2ccccc2cc1Cc1ccccc1 | > 10 |
| O=c1oc2ccc3ccccc3c2cc1Cc1ccccc1 | ≥ 10 |
| COc1cccc(Cc2cc3c(OC)cc(C)cc3oc2=O)c1 | 3.37 |
| COc1ccccc1Cc1cc2c(ccc3ccccc32)oc1=O | 2.06 |
| COc1cc(C)cc2oc(=O)c(Cc3ccc(C)cc3)cc12 | 4.76 |
| CC1(C)Oc2c(cccc2-c2ccccc2)C=C1C=O | > 10 |
| COc1ccc(Br)c2c1C=C(C(C)=O)C(C)O2 (centres undefined) | > 10 |
| Cc1cc2c(ccc3ccccc32)oc1=O | ≥ 10 |
| COc1ccc(Cc2cc3c(OC)cc(C)cc3oc2=O)cc1 | 5.81 |
| COc1ccc(Cc2cc3c(OC)cc(C)cc3oc2=O)c(OC)c1 | 2.78 |
| COc1ccccc1Cc1cc2c(OC)cc(C)cc2oc1=O | 1.03 |
| COc1ccc(Br)c2oc(=O)c(Cc3ccccc3)cc12 | > 10 |
| COc1cccc2cc(Cc3ccccc3)c(=O)oc12 | ≥ 10 |
| COc1cc(C)cc2oc(=O)c(Cc3ccccc3Cl)cc12 | 1.54 |

| SMILES | Ki [µM] |
| --- | --- |
| COc1cc(C)cc2oc(=O)c(Cc3ccc(Cl)cc3)cc12 | 9.39 |
| COc1cc(C)cc2oc(=O)c(Cc3ccccc3)cc12 | ≥ 10 |
| COc1ccc2oc(=O)c(C)cc2c1 | ≥ 10 |
| Cc1cc2cc(I)ccc2oc1=O | > 10 |
| Cc1cc2c(C(C)C)ccc(C)c2oc1=O | > 10 |
| COc1ccc2oc(=O)c(Cc3ccccc3)cc2c1 | > 10 |
| COc1cccc2oc(=O)c(Cc3ccccc3)cc12 | > 10 |
| COc1ccccc1Cc1cc2c(OC)ccc(C)c2oc1=O | 3.65 |
| COc1ccc2cc(Cc3ccccc3)c(=O)oc2c1 | > 10 |
| CCOC(=O)/C(=C/C=C/c1ccccc1)C(=O)Oc1c(C2SCCS2)ccc2c1C=CC(C)(C)O2 | > 10 |
| Cc1ccc(C(C)C)c2cc(Cc3ccccc3)c(=O)oc12 | 4.27 |
| O=c1oc2ccc(I)cc2cc1Cc1ccccc1 | ≥ 10 |
| COc1ccccc1Cc1cc2c(OC)cccc2oc1=O | 3.49 |
| COc1cc(Br)cc2cc(C)c(=O)oc12 | > 10 |
| O=c1oc2ccc([N+](=O)[O-])cc2cc1Cc1ccccc1 | > 10 |
| COc1ccccc1Cc1cc2c(C(C)C)ccc(C)c2oc1=O | 5.67 |
| Cc1cc2cc(Cl)cc(Br)c2oc1=O | ≥ 10 |
| COc1ccc2cc(C)c(=O)oc2c1 | ≥ 10 |
